The source of these data is ChEMBL document CHEMBL2163278, “α-Substituted β-oxa isosteres of fosmidomycin: synthesis and biological evaluation” (J Med Chem, 2012).

A value given as a limit tells only on which side of the number the result lay.

The test system of experiment [1] is Plasmodium falciparum. The experiment can be described thus: Antiplasmodial activity against chloroquine-sensitive Plasmodium falciparum 3D7 incubated for 3 days by HRP2 detection based ELISA method. Format: functional, organism-based. Particulars: 3D7, 72 h. In short, it runs like this:
(§1)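 P. falciparum in continuous in vitro culture, growth inhibition assay. Each compound was tested in 12 serial dilutions, in duplicate. IC50 is the mean of at least two independent experiments.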
(In general: ELISA stands for enzyme-linked immunosorbent assay.)

Experiment [2] can be described thus: Inhibition of recombinant Plasmodium falciparum recombinant IspC using […]1-Deoxy-D-xylulose 5-phosphate substrate by photometric assay. In short, it runs like this: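 Enzyme IC50 from nonlinear regression of inhibition data; mean ± SD from nine or more data points.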
For experiment [3], the system named is Plasmodium falciparum. The experiment can be described thus: Antiplasmodial activity against chloroquine-resistant Plasmodium falciparum Dd2 incubated for 3 days by HRP2 detection based ELISA method. Format: functional, organism-based. The settings on record: Dd2, 72 h. In short, it runs like this:
as §1

For orientation: IC50 means the concentration at which inhibition is half-maximal. On to `Cc1ccc(C(OCC(=O)NO)P(=O)(O)O)cc1` (stereo not given), for which the values for the IC50 (with Plasmodium falciparum [1]; in experiment [2]) were greater than 50000 nM and 1800 nM, respectively.

Turning to `CN(O)C(=O)COC(c1ccc(F)c(F)c1)P(=O)(OCOC(=O)C(C)(C)C)OCOC(=O)C(C)(C)C` (stereo not given), the results for the half-inhibitory concentration (IC50) with Plasmodium falciparum [1] and in the experiment with Plasmodium falciparum [3] were 13 nM and 22 nM, respectively.

As to `CCOC(=O)ON(C)C(=O)COC(c1ccc(F)c(F)c1)P(=O)(OCOC(=O)C(C)(C)C)OCOC(=O)C(C)(C)C` (stereo not given), the IC50 came to 23 nM in the experiment on Plasmodium falciparum [1] and 19 nM in the experiment with Plasmodium falciparum [3].

Turning to `CCNC(=O)ON(C)C(=O)COC(c1ccc(F)c(F)c1)P(=O)(OCOC(=O)C(C)(C)C)OCOC(=O)C(C)(C)C` (stereo not given), the half-inhibitory concentration (IC50) in the experiment with Plasmodium falciparum [1] amounted to 31 nM; in the experiment with Plasmodium falciparum [3], 22 nM.

For the compound `CN(O)C(=O)CCC(c1ccccc1)P(=O)(O)O` (stereo not given), the IC50 in experiment [2] was determined as 3.1 nM.

For `Cc1ccc(C(CCC(=O)N(C)O)P(=O)(O)O)cc1` (stereo not given), the IC50 in experiment [2] turned out to be 14 nM.

As for `CN(O)C(=O)COC(c1ccccc1)P(=O)(O)O` (stereo not given), the figures for the IC50 (in the experiment on Plasmodium falciparum [1]; with Plasmodium falciparum [3]; in experiment [2]) were 1200 nM, 700 nM and 37 nM, respectively.

Regarding `CN(O)C(=O)COC(c1cccc2ccccc12)P(=O)(O)O` (stereo not given), the IC50 in the experiment on Plasmodium falciparum [1] was found to be 520 nM; with Plasmodium falciparum [3], 350 nM; in experiment [2], 39 nM.

Take `CN(O)C(=O)COC(c1ccc(F)cc1)P(=O)(O)O` (stereo not given): the IC50 worked out at 480 nM in the experiment with Plasmodium falciparum [1], 350 nM in the experiment on Plasmodium falciparum [3] and 27 nM in experiment [2].

Consider `CN(O)C(=O)COC(c1ccc(F)cc1F)P(=O)(O)O` (stereo not given), for which the half-maximal inhibitory concentration (IC50) stood at 1300 nM with Plasmodium falciparum [1], 1200 nM with Plasmodium falciparum [3] and 65 nM in experiment [2].

On to `CN(O)C(=O)COC(c1ccc(F)c(F)c1)P(=O)(O)O` (stereo not given), for which the IC50 in the experiment with Plasmodium falciparum [1] is 540 nM; in the experiment on Plasmodium falciparum [3], 130 nM; in experiment [2] it was 12 nM.

Consider `CN(O)C(=O)COC(c1ccc(Cl)c(Cl)c1)P(=O)(O)O` (stereo not given), for which the results for the IC50 (in the experiment with Plasmodium falciparum [1]; in the experiment on Plasmodium falciparum [3]; in experiment [2]) were 240 nM, 140 nM and 14 nM, respectively.

Take `Cc1ccc(C(OCC(=O)N(C)O)P(=O)(O)O)cc1` (stereo not given): the results for the IC50 (in the experiment on Plasmodium falciparum [1]; in the experiment with Plasmodium falciparum [3]; in experiment [2]) were 180 nM, 190 nM and 25 nM, respectively.

Take `CCN(O)C(=O)COC(c1ccccc1)P(=O)(O)O` (stereo not given): the half-maximal inhibitory concentration (IC50) with Plasmodium falciparum [1] is 8100 nM; in the experiment with Plasmodium falciparum [3] it was 3800 nM; in experiment [2] it was 210 nM.

For `O=C(COC(c1ccccc1)P(=O)(O)O)NO` (stereo not given), the IC50 was greater than 50000 nM with Plasmodium falciparum [1] and 1500 nM in experiment [2].

Regarding `O=C(COC(c1ccc(F)cc1F)P(=O)(O)O)NO` (stereo not given), the IC50 with Plasmodium falciparum [1] is greater than 50000 nM; in experiment [2], 1700 nM.

`O=CN(O)CCCP(=O)(O)O` [FOSMIDOMYCIN SODIUM]: the figures for the half-inhibitory concentration (IC50) with Plasmodium falciparum [1] and in the experiment with Plasmodium falciparum [3] were 880 nM and 810 nM, respectively.
